According to ChEMBL document CHEMBL1144562, “Synthesis of a new class of 2-anilino substituted nicotinyl arylsulfonylhydrazides as potential anticancer and antibacterial agents” (2007):
In brackets after ≈: the same amount, converted by molar mass.

Key:
Format in all cases: functional
[1] = system: SN12C; test: Antitumor activity against SN12C cells; conditions: Homo sapiens; for TGI: read-out: Log TGI (converted)
Method in brief: (§1)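 Tested in the NCI 60-human-tumour-cell-line panel at five concentrations, in 10-fold dilutions from 10^-4 to 10^-8 M. Three parameters were taken from the dose-response data, each as log10 of the molar concentration: GI50 (50% net growth inhibition), TGI (total growth inhibition) and LC50 (50% net cell death).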

[2] = system: MDA-MB-231; test: Antitumor activity against MDA-MB-231 cells; conditions: Homo sapiens; for TGI: read-out: Log TGI (converted)
[3] = system: BT-549; test: Antitumor activity against BT549 cells; conditions: Homo sapiens; for TGI: read-out: Log TGI (converted)
[4] = system: SK-MEL-2; test: Antitumor activity against SK-MEL-2 cells; conditions: Homo sapiens; for TGI: read-out: Log TGI (converted)
[5] = system: UO-31; test: Antitumor activity against UO31 cells; conditions: Homo sapiens; for TGI: read-out: Log TGI (converted); method in brief: as §1
[6] = system: OVCAR-5; test: Antitumor activity against OVCAR5 cells; conditions: Homo sapiens; for CC50: read-out: Log LC50 (the source's name) (converted); for TGI: read-out: Log TGI (converted)
[7] = system: A549; test: Antitumor activity against A549 cells; conditions: Homo sapiens; for TGI: read-out: Log TGI (converted)
[8] = system: SR; test: Antitumor activity against SR cells; conditions: Homo sapiens; for TGI: read-out: Log TGI (converted); method in brief: as §1
[9] = system: SNB-19; test: Antitumor activity against SNB19 cells; conditions: Homo sapiens; for CC50: read-out: Log LC50 (the source's name) (converted); for TGI: read-out: Log TGI (converted); method in brief: as §1
[10] = system: NCI-H23; test: Antitumor activity against NCI-H23 cells; conditions: Homo sapiens; for TGI: read-out: Log TGI (converted)
[11] = system: OVCAR-3; test: Antitumor activity against OVCAR-3 cells; conditions: Homo sapiens; for CC50: read-out: Log LC50 (the source's name) (converted); for TGI: read-out: Log TGI (converted)
[12] = Antitumor activity against NCI-H322 cells; conditions: Homo sapiens; for CC50: read-out: Log LC50 (the source's name) (converted); for TGI: read-out: Log TGI (converted)
[13] = system: 786-0; test: Antitumor activity against 786-0 cells; conditions: Homo sapiens; for TGI: read-out: Log TGI (converted)
[14] = system: NCI/ADR-RES; test: Antitumor activity against NCI/ADR-RES cells; conditions: Homo sapiens; for TGI: read-out: Log TGI (converted)
[15] = system: U-251; test: Antitumor activity against U251 cells; conditions: Homo sapiens; for TGI: read-out: Log TGI (converted); method in brief: as §1
[16] = system: RXF 393; test: Antitumor activity against RXF393 cells; conditions: Homo sapiens; for TGI: read-out: Log TGI (converted)
[17] = system: RPMI-8226; test: Antitumor activity against RPMI-8226 cells; conditions: Homo sapiens; for TGI: read-out: Log TGI (converted)
[18] = system: ACHN; test: Antitumor activity against ACHN cells; conditions: Homo sapiens; for TGI: read-out: Log TGI (converted)
[19] = system: Staphylococcus epidermidis; test: Antibacterial activity against Staphylococcus epidermidis MTCC 435 after 18 hrs; conditions: MTCC 435, 18 h
Method in brief: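 Disc diffusion (Kirby–Bauer) on Mueller-Hinton agar inoculated with fresh bacteria at 1-5 × 10^4 cfu mL-1. Compounds were dissolved in DMF at a range of concentrations, and discs were placed in triplicate. Plates were incubated at 30 °C for 18 h. MIC was taken as the lowest concentration giving no visible bacterial growth on the plate.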

[20] = system: OVCAR-8; test: Antitumor activity against OVCAR8 cells; conditions: Homo sapiens; for CC50: read-out: Log LC50 (the source's name) (converted); for TGI: read-out: Log TGI (converted)
[21] = system: SF-295; test: Antitumor activity against SF295 cells; conditions: Homo sapiens; for CC50: read-out: Log LC50 (the source's name) (converted); for TGI: read-out: Log TGI (converted)
[22] = system: COLO 205; test: Antitumor activity against COLO205 cells; conditions: Homo sapiens; for TGI: read-out: Log TGI (converted)
[23] = system: IGROV-1; test: Antitumor activity against IGROV1 cells; conditions: Homo sapiens
[24] = system: NCI-H522; test: Antitumor activity against NCI-H522 cells; conditions: Homo sapiens
[25] = read-out: Log LC50 (the source's name) (converted)

## O=C(NNS(=O)(=O)c1ccc(Cl)cc1Cl)c1cccnc1Nc1ccc(Cl)cc1
[1]
  GI50: 31.6 µM
  LC50: > 100 µM
  TGI: > 100 µM
[2]
  GI50: 19.1 µM
  LC50: > 100 µM
  TGI: 50.1 µM
[3]
  GI50: 16.6 µM
  LC50: 72.4 µM
  TGI: 34.7 µM
[4]
  GI50: 18.6 µM
  LC50: 97.7 µM
  TGI: 42.7 µM
[5]
  GI50: 37.2 µM
  LC50 (50% net cell death): > 100 µM
  TGI: > 100 µM
[6]
  GI50: 26.3 µM
  CC50: > 100 µM
  TGI: 77.6 µM
[7]
  GI50: 24.5 µM
  LC50: > 100 µM
  TGI: 70.8 µM
[8]
  GI50: 14.8 µM
  LC50: 97.7 µM
  TGI: 38 µM
[9]
  GI50: 26.9 µM
  CC50: > 100 µM
  TGI: 100 µM
[10]
  GI50: 17.4 µM
  LC50: > 100 µM
  TGI: 42.7 µM
[11]
  GI50: 20.4 µM
  CC50: > 100 µM
  TGI: > 100 µM
[12]
  GI50: 14.8 µM
  CC50: > 100 µM
  TGI: 40.7 µM
[13]
  GI50: 19.5 µM
  LC50 (lethal concentration, 50%): > 100 µM
  TGI: 49 µM
[14]
  GI50: 23.4 µM
  LC50: > 100 µM
  TGI: 75.9 µM
[15]
  GI50: 34.7 µM
  LC50: > 100 µM
  TGI: 100 µM
[16]
  GI50: 17 µM
  LC50: > 100 µM
  TGI: 43.7 µM
[17]
  GI50: 17.8 µM
  LC50: > 100 µM
  TGI: 53.7 µM
[18]
  GI50: 29.5 µM
  LC50: > 100 µM
  TGI: 93.3 µM
[19]
  MIC: 17 µg/mL (≈ 36 µM)
[20]
  GI50: 26.9 µM
  CC50: > 100 µM
  TGI: 74.1 µM
[21]
  GI50: 30.2 µM
  CC50: > 100 µM
  TGI: 77.6 µM
[22]
  GI50: 12 µM
  LC50: 49 µM
  TGI: 24.5 µM

## O=C(NNS(=O)(=O)c1ccc(F)cc1)c1cccnc1Nc1ccc(Cl)cc1Cl
[1]
  GI50: 17.8 µM
  LC50: 57.5 µM
  TGI: 31.6 µM
[2]
  GI50: 28.8 µM
  LC50: > 100 µM
  TGI: > 100 µM
[3]
  GI50: 36.3 µM
  LC50: > 100 µM
  TGI: 100 µM
[4]
  GI50: 42.7 µM
  LC50: > 100 µM
  TGI: > 100 µM
[6]
  GI50: 52.5 µM
  CC50: > 100 µM
  TGI: > 100 µM
[7]
  GI50: 17.4 µM
  LC50: 97.7 µM
  TGI: 40.7 µM
[8]
  GI50: 22.9 µM
  LC50: > 100 µM
  TGI: 67.6 µM
[9]
  GI50: 29.5 µM
  CC50: > 100 µM
  TGI: > 100 µM
[10]
  GI50: 36.3 µM
  LC50: > 100 µM
  TGI: > 100 µM
[11]
  GI50: 29.5 µM
  CC50: > 100 µM
  TGI: 95.5 µM
[12]
  GI50: 30.9 µM
  CC50: > 100 µM
  TGI: > 100 µM
[13]
  GI50: 22.9 µM
  LC50 (lethal concentration, 50%): > 100 µM
  TGI: 53.7 µM
[14]
  GI50: 39.8 µM
  LC50: > 100 µM
  TGI: > 100 µM
[15]
  GI50: 28.8 µM
  LC50: > 100 µM
  TGI: > 100 µM
[16]
  GI50: 11.5 µM
  LC50: 66.1 µM
  TGI: 27.5 µM
[18]
  GI50: 45.7 µM
  LC50: > 100 µM
  TGI: > 100 µM
[19]
  MIC: 21 µg/mL (≈ 46.1 µM)
[20]
  GI50: 26.9 µM
  CC50: > 100 µM
  TGI: > 100 µM
[21]
  GI50: 37.2 µM
  CC50: > 100 µM
  TGI: > 100 µM
[22]
  GI50: 16.2 µM
  LC50: > 100 µM
  TGI: 51.3 µM

## CC(=O)Nc1ccc(S(=O)(=O)NNC(=O)c2cccnc2Nc2ccc(Cl)cc2)cc1
[1]
  GI50: 58.9 µM
  LC50: > 100 µM
  TGI: > 100 µM
[2]
  GI50: 41.7 µM
  LC50: > 100 µM
  TGI: > 100 µM
[3]
  GI50: 25.1 µM
  LC50: > 100 µM
  TGI: > 100 µM
[5]
  GI50: 91.2 µM
  LC50 (50% net cell death): > 100 µM
  TGI: > 100 µM
[7]
  GI50: 32.4 µM
  LC50: > 100 µM
  TGI: > 100 µM
[8]
  GI50: 6.31 µM
  LC50: > 100 µM
  TGI: > 100 µM
[9]
  GI50: 14.1 µM
  CC50: > 100 µM
  TGI: > 100 µM
[11]
  GI50: 3.72 µM
  CC50: > 100 µM
  TGI: > 100 µM
[12]
  GI50: > 100 µM
  CC50: > 100 µM
  TGI: > 100 µM
[13]
  GI50: 47.9 µM
  LC50 (lethal concentration, 50%): > 100 µM
  TGI: > 100 µM
[15]
  GI50: 24 µM
  LC50: > 100 µM
  TGI: > 100 µM
[16]
  GI50: 37.2 µM
  LC50: > 100 µM
  TGI: > 100 µM
[17]
  GI50: 28.8 µM
  LC50: > 100 µM
  TGI: > 100 µM
[23]
  GI50: 27.5 µM
[23]; [25]
  CC50: > 100 µM
[23]; read-out: Log TGI (converted)
  TGI: > 100 µM
[18]
  GI50: 52.5 µM
  LC50: > 100 µM
  TGI: 75.9 µM
[19]
  MIC: 22 µg/mL (≈ 47.8 µM)
[20]
  GI50: 36.3 µM
  CC50: > 100 µM
  TGI: > 100 µM
[21]
  GI50: 3.47 µM
  CC50: > 100 µM
  TGI: > 100 µM
[22]
  GI50: 10.2 µM
  LC50: > 100 µM
  TGI: 57.5 µM
[24]
  GI50: 6.46 µM
[24]; [25]
  CC50: > 100 µM
[24]; read-out: Log TGI (converted)
  TGI: > 100 µM
